Assay results: ChEMBL document CHEMBL1137561 (J Med Chem, 2007)

Key:
[1] = tested on: Human immunodeficiency virus 1; test: Antiviral activity against HIV1 with reverse transcriptase Y181C mutation in MT4 cells assessed as inhibition of viral induced cytopathic effect by MTT method; format: functional, organism-based; details: Human immunodeficiency virus 1, MT4
In short: (§1)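 MT-4 cells infected with the HIV-1 NNRTI-resistant mutant strain. Viable cells scored at day 5 post-infection by the MTT tetrazolium colorimetric method. […] Values are means ± SD from at least two experiments.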

[2] = Resistance index, Ratio of EC50 for drug-resistant HIV1 with RT Y181C mutation in MT4 cells to EC50 for HIV1 NL43 in MT4 cells
[3] = tested on: Human immunodeficiency virus 1; test: Antiviral activity against HIV1 with reverse transcriptase Y188L mutation in MT4 cells assessed as inhibition of viral induced cytopathic effect by MTT method; format: functional, organism-based; details: Human immunodeficiency virus 1, MT4
In short: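 MT-4 cells infected with the HIV-1 NNRTI-resistant mutant strain. Viable cells scored at day 5 post-infection by the MTT tetrazolium colorimetric method. Values are means ± SD from at least two experiments.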

[4] = Resistance index, Ratio of EC50 for drug-resistant HIV1 with RT K103N mutation in MT4 cells to EC50 for HIV1 NL43 in MT4 cells
[5] = tested on: Human immunodeficiency virus 1; test: Antiviral activity against HIV1 with reverse transcriptase K103N mutation in MT4 cells assessed as inhibition of viral induced cytopathic effect by MTT method; format: functional, organism-based; details: Human immunodeficiency virus 1, MT4; in short: as §1
[6] = Cytotoxicity against MT4 cells after 4 days by MTT method; format: cell-based; details: human
In short: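 Mock-infected (noninfected) MT-4 cells, run in parallel with the antiviral test. Viable cells read by the MTT tetrazolium colorimetric method. […] Means ± SD from at least two experiments. The top concentration was limited where compounds precipitated in the culture medium.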

[7] = tested on: Human immunodeficiency virus 1; test: Antiviral activity against HIV1 with reverse transcriptase IRLL98 mutation in MT4 cells assessed as inhibition of viral induced cytopathic effect by MTT method; format: functional, organism-based; details: Human immunodeficiency virus 1, MT4
[8] = Selectivity index, ratio of CC50 for MT4 cells to EC50 for HIV1 NL43 infected MT4 cells; format: functional
[9] = Resistance index, Ratio of EC50 for drug-resistant HIV1 with RT IRLL98 mutation in MT4 cells to EC50 for HIV1 NL43 in MT4 cells
[10] = tested on: Human immunodeficiency virus 1; test: Antiviral activity against HIV1 NL43 in MT4 cells assessed as inhibition of viral induced cytopathic effect after 5 days by MTT method; details: Human immunodeficiency virus 1, NL43, MT4, 120 h
[11] = biological target: Human immunodeficiency virus type 1 reverse transcriptase (Human immunodeficiency virus 1, UniProt Q72547, V106A); test: Inhibition of HIV1 reverse transcriptase V106A mutant
[12] = Inhibition of HIV1 reverse transcriptase Y1811 mutant; set-up: species or system Human immunodeficiency virus 1
In short: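 Recombinant HIV-1 RT Y181I mutant, purified to >95%, 10 min preincubation with inhibitor. Radioactive nucleotide incorporation into poly(rA)/oligo(dT) 10:1 was followed at varied nucleotide substrate levels, sampling every 2 min for initial velocities. Inhibitor spanned 0.2–5 Ki. Ki came from Lineweaver-Burk and Dixon plots. Means ± SD of at least three experiments.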

[13] = biological target: Human immunodeficiency virus type 1 reverse transcriptase (Human immunodeficiency virus 1, UniProt Q72547, L100I); test: Inhibition of HIV1 reverse transcriptase L100I mutant
[14] = biological target: Human immunodeficiency virus type 1 reverse transcriptase (Human immunodeficiency virus 1, UniProt Q72547, K103N); test: Inhibition of HIV1 reverse transcriptase K103N mutant
[15] = biological target: Human immunodeficiency virus type 1 reverse transcriptase (Human immunodeficiency virus 1, UniProt Q72547, Y188L); test: Inhibition of HIV1 reverse transcriptase Y188L mutant
[16] = biological target: Human immunodeficiency virus type 1 reverse transcriptase (Human immunodeficiency virus 1, UniProt Q72547); test: Inhibition of wild type HIV1 3B reverse transcriptase
[17] = biological target: Human immunodeficiency virus type 1 reverse transcriptase (Human immunodeficiency virus 1, UniProt Q72547, V179D); test: Inhibition of HIV1 reverse transcriptase V179D mutant

| SMILES | EC50 [1] [nM] | Fold change [2] | EC50 [3] [nM] | Fold change [4] | EC50 [5] [nM] | CC50 at 96 h [6] [nM] | EC50 [7] [nM] | Ratio CC50/EC50 [8] | Ratio EC50 [9] | EC50 [10] [nM] | Ratio EC50 [2] | Ki [11] [nM] | Ki [12] [nM] | Ki [13] [nM] | Ki [14] [nM] | Ki [15] [nM] | Ki [16] [nM] | Ki [17] [nM] |
| --- | --- | --- | --- | --- | --- | --- | --- | --- | --- | --- | --- | --- | --- | --- | --- | --- | --- | --- |
| CCCN(C)c1nc(C(C)c2c(F)cccc2F)cc(=O)[nH]1 (stereo not given) | 50 | 83 | > 10000 | 133 | 80 | > 81000 | 150 | >135000 | 250 | 0.6 |  |  |  |  |  |  |  |  |
| CC1CCCN(c2nc(Cc3c(F)cccc3F)cc(=O)[nH]2)C1 (stereo not given) | 430 |  | > 10000 |  | > 10000 | > 78000 | 1800 | >2437 | 56 | 32 | 13 |  |  |  |  |  |  |  |
| O=c1cc(Cc2c(F)cccc2F)nc(N2CCCCCC2)[nH]1 | 430 |  | > 10000 |  | > 10000 | > 78000 | 1400 | >3545 | 64 | 22 | 19 |  |  |  |  |  |  |  |
| CC(C)N(C)c1nc(Cc2c(F)cccc2F)cc(=O)[nH]1 | 30 |  | > 10000 |  | > 10000 | 85000 | 180 | 10625 | 22 | 8 | 4 |  |  |  |  |  |  |  |
| O=c1cc(Cc2c(F)cccc2F)nc(N2CCC3(CC2)OCCO3)[nH]1 |  |  |  |  |  | > 69000 |  | >31 |  | 2220 |  |  |  |  |  |  |  |  |
| Cc1c(Cc2c(F)cccc2F)nc(N2CCCC(C)C2)[nH]c1=O (stereo not given) | 570 |  | > 10000 |  | > 10000 | > 75000 | 2100 | >4167 | 117 | 18 | 32 |  |  |  |  |  |  |  |
| Cc1c(Cc2c(F)cccc2F)nc(N2CCCCC2C)[nH]c1=O (stereo not given) | 140 |  | > 10000 |  | > 10000 | 75000 | 1400 | 8333 | 156 | 9 | 16 |  |  |  |  |  |  |  |
| CCCN(CCC)c1nc(Cc2c(F)cccc2F)c(C)c(=O)[nH]1 |  |  |  |  |  | > 74000 |  | >35 |  | 2090 |  |  |  |  |  |  |  |  |
| CCCN(C)c1nc(Cc2c(F)cccc2F)cc(=O)[nH]1 |  |  |  |  |  | 85000 |  | 9444 |  | 9 |  |  |  |  |  |  |  |  |
| Cc1c(Cc2c(F)cccc2F)nc(N2CCC(C)CC2)[nH]c1=O |  |  | > 10000 |  | > 10000 | > 75000 | > 10000 | >750 |  | 100 |  | 500 |  |  |  |  |  |  |
| CCCN(CCC)c1nc(Cc2c(F)cccc2F)cc(=O)[nH]1 |  |  |  |  |  | > 78000 |  | >44 |  | 1780 |  |  |  |  |  |  |  |  |
| Cc1ccnc2c1NC(=O)c1cccnc1N2C1CC1 [NEVIRAPINE] | 870 |  |  |  | 1800 | > 7000 | 9900 |  |  | 80 |  |  | 35000 |  |  |  |  |  |
| O=c1cc(Cc2c(F)cccc2F)nc(N2CCOCC2)[nH]1 | > 10000 |  | > 10000 |  | > 10000 | > 81000 | > 10000 | >384 |  | 211 |  | 2900 | > 20000 | 15000 | > 20000 | > 20000 | 700 |  |
| O=c1cc(Cc2c(F)cccc2F)nc(-n2cccc2)[nH]1 |  |  |  |  |  | > 87000 |  | >5 |  | 17300 |  |  |  |  |  |  |  |  |
| Cc1c(Cc2c(F)cccc2F)nc(N2CCN(C)CC2)[nH]c1=O |  |  |  |  |  | > 75000 |  | >125 |  | 598 |  | 900 |  |  |  |  | 2000 | > 40000 |
| Cc1c(C(C)c2c(F)cccc2F)nc(N2CCCCCC2)[nH]c1=O (stereo not given) |  |  |  |  |  | > 72000 |  | >8000 |  | 9 |  |  |  |  |  |  |  |  |
